From ChEMBL document CHEMBL1781968, “δ-Carbolines and their ring-opened analogs: synthesis and evaluation against fungal and bacterial opportunistic pathogens” (Eur J Med Chem, 2011) come the findings set out here.

Calls of active or inactive are those of the source.

Series [1] in a line: Cytotoxicity against african green monkey Vero cell after 48 hrs by neutral red uptake assay. It is filed as cell-based. As to conditions: chlorocebus sabaeus, Vero cells; read-out: TC50. An outline of the steps: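 VERO kidney fibroblasts seeded at 25,000 cells/well and incubated 24 h. Compounds added, highest concentration 10 μg/mL, then 48 h further incubation. Viable cells measured by neutral red assay. IC50 taken from growth-inhibition dose curves. Doxorubicin as positive control, DMSO as vehicle control.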

Series [2] concerns Candida albicans. Put plainly: Antifungal activity against Candida albicans ATCC 90028 by NCCLS method. The format is functional, organism-based. An outline of the steps:
(§1)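 Modified NCCLS microdilution for fungi. Samples in DMSO serially diluted with 0.9% saline, in duplicate, final concentrations from 20 μg/mL down. Inocula matched to 0.5 McFarland (630 nm) and diluted in Sabouraud dextrose broth. Growth, solvent and medium controls included. OD 530 nm read before and after incubation. IC50 from percent growth curve. MIC is no detectable growth. MFC is lowest concentration killing the organism.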

Series [3] concerns Cryptococcus neoformans. Nature of the series: Antifungal activity against Cryptococcus neoformans ATCC 90113 by NCCLS method. The format is functional, organism-based. An outline of the steps: as §1
Series [4] deals with Aspergillus fumigatus. Put plainly: Antifungal activity against Aspergillus fumigatus ATCC 204305 at 20 ug/ml by NCCLS method. The format is functional, organism-based. An outline of the steps:
as §1

Series [5] has as its system Staphylococcus aureus. Nature of the series: Antibacterial activity against Staphylococcus aureus ATCC 29213 by NCCLS method. It is filed as functional, organism-based. An outline of the steps: (§2)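 Broth microdilution (modified NCCLS). Samples in DMSO serially diluted in 0.9% saline, tested in duplicate, highest final concentration 20 μg/mL. Inoculum matched to 0.5 McFarland standard by absorbance at 630 nm, then diluted in cation-adjusted Mueller–Hinton broth. Growth, solvent and medium controls on each plate. Absorbance at 530 nm read before and after incubation. IC50 taken from percent growth versus concentration plot; MIC is lowest concentration with no detectable growth; MBC is lowest concentration killing the organism.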

Series [6] relates to Staphylococcus aureus. Nature of the series: Antibacterial activity against methicillin-resistant Staphylococcus aureus ATCC 33591 by NCCLS method. The format is functional, organism-based. An outline of the steps:
as §2

The test system of series [7] is Escherichia coli. Put plainly: Antibacterial activity against Escherichia coli at 20 ug/ml by NCCLS method. The format is functional, organism-based. An outline of the steps: (§3)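 Modified NCCLS broth microdilution. DMSO-dissolved samples serially diluted in 0.9% saline, tested in duplicate, final concentrations starting at 20 μg/mL. Inoculum set to 0.5 McFarland (absorbance 630 nm) and diluted in cation-adjusted Mueller–Hinton broth. Growth, solvent and medium controls on each plate. Read at 530 nm before and after incubation. IC50 from percent growth versus concentration. MIC is lowest concentration with no detectable growth.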

Series [8] concerns Mycobacterium intracellulare. Put plainly: Antibacterial activity against Mycobacterium intracellular ATCC 23068 by alamar blue method. The format is functional, organism-based. An outline of the steps: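 Modified Alamar blue method (Franzblau). Samples in DMSO serially diluted in 0.9% saline, in duplicate, final concentrations starting at 20 μg/mL. Inoculum adjusted to 0.5 McFarland, then diluted in Middlebrook 7H9 with OADC enrichment plus 5% Alamar blue. Fluorescence read (ex 544/em 590 nm) before and after incubation. IC50 from percent growth versus concentration. MIC is no detectable growth.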
A general note: Alamar Blue is a resazurin reagent that responds to reducing activity.

The test system of series [9] is Escherichia coli. Nature of the series: Antibacterial activity against Escherichia coli by NCCLS method. The format is functional, organism-based. An outline of the steps:
as §3

One may read the IC50 as the midpoint of a concentration-inhibition curve. Usually MFC stands for the smallest concentration meeting the test's criterion for killing the fungus. As a reminder, the MIC is the lowest concentration that inhibits growth of the organism. What is called MBC is the smallest concentration meeting the test's criterion for killing. For `C[n+]1cccc2c1c1cc(C#N)ccc1n2CCCCCC1CCCCC1.[I-]`, the CC50 at 48 h in series [1] is > 10 µg/mL. Further, the IC50 in [2] was 19 µg/mL; in series [3], 2.8 µg/mL; in series [5], 2.6 µg/mL; in series [6] it was 5.8 µg/mL; in series [8], 2.1 µg/mL. Moreover, the MFC in series [2] is > 20 µg/mL; in [3], 5 µg/mL. Besides, the MIC stood at 20 µg/mL in series [2]; 5 µg/mL in [3]; 5 µg/mL in [5]; 10 µg/mL in series [6]; 2.5 µg/mL in series [8]. The outcome in [4] and in series [7] was inactive. In addition, the results for the MBC in series [5], in [6] and in series [8] were 20 µg/mL, 20 µg/mL and 5 µg/mL, respectively.
With `C[n+]1cccc(N(CCCCCC2CCCCC2)c2ccc(F)cc2)c1.[I-]`, the CC50 at 48 h in [1] is > 10 µg/mL. Besides, the MFC in [2] was > 20 µg/mL. Besides, the outcome in [4] was inactive. Further, the IC50 in [5] turned out to be 0.7 µg/mL; in [6], 3 µg/mL; in [9], 18 µg/mL; in [8], 3.2 µg/mL. In addition, the MBC in series [5] is 10 µg/mL; in series [6], 20 µg/mL; in series [9] it was > 20 µg/mL; in [8], 10 µg/mL. Further, the MIC in series [5] was 1.3 µg/mL; in [6], 5 µg/mL; in [9], > 20 µg/mL; in series [8], 5 µg/mL.
On to `C[n+]1cccc(N(CCCCCC2CCCCC2)c2cccc(C#N)c2)c1.[I-]`, for which, in [5], the IC50 turned out to be 0.8 µg/mL, the MBC came out at 20 µg/mL and inhibition of growth (MIC) required 1.3 µg/mL. In series [6], this molecule registered an IC50 of 3.9 µg/mL, an MBC of 10 µg/mL and an MIC of 10 µg/mL. In addition, the result in [7] was inactive. In series [8], this molecule had an IC50 of 2 µg/mL, an MBC of 10 µg/mL and an MIC of 2.5 µg/mL.
In the case of `COc1ccc(N(CCCCCC2CCCCC2)c2ccc[n+](C)c2)cc1.[I-]`, the CC50 at 48 h in series [1] was > 10 µg/mL. In addition, the result in series [4] was inactive. Further, the IC50 in [5] turned out to be 0.3 µg/mL; in series [6] it was 1.9 µg/mL; in series [9], 5.4 µg/mL; in series [8] it was 1 µg/mL. The MBC in series [5] was 10 µg/mL; in [6], 10 µg/mL; in series [9], > 20 µg/mL; in [8] it was 5 µg/mL. For the same molecule, the MIC was 0.6 µg/mL in series [5], 5 µg/mL in series [6], > 20 µg/mL in series [9] and 1.3 µg/mL in series [8].
Regarding `COc1cccc(N(CCCCCC2CCCCC2)c2ccc[n+](C)c2)c1.[I-]`, the values for the IC50 in series [5], in series [6] and in series [8] were 0.8 µg/mL, 4.8 µg/mL and 3.3 µg/mL, respectively. Moreover, the MBC stood at 20 µg/mL in series [5], 20 µg/mL in series [6] and 10 µg/mL in [8]. In addition, the results for the MIC in series [5], in [6] and in [8] were 1.3 µg/mL, 10 µg/mL and 5 µg/mL, respectively. In addition, the outcome in series [7] was inactive.
In the case of `C[n+]1cccc(N(CCCCCC2CCCCC2)c2ccc(C#N)cc2)c1.[I-]`, the CC50 at 48 h in series [1] was > 10 µg/mL. Moreover, the outcome in series [4] and in series [7] was inactive. The figures for the IC50 in [5], in [6] and in [8] were 2.5 µg/mL, 6.2 µg/mL and 2.8 µg/mL, respectively. The figures for the MBC in [5], in series [6] and in series [8] were 20 µg/mL, 20 µg/mL and 5 µg/mL, respectively. The MIC was 5 µg/mL in series [5], 10 µg/mL in [6] and 5 µg/mL in series [8].
